Experimental data as given in ChEMBL document CHEMBL1781989, “Novel β-carboline-tripeptide conjugates attenuate mesenteric ischemia/reperfusion injury in the rat” (2011).
Activity calls are given as the source filed them. Non-standard residues stand in square brackets, D forms with d. Residues, ends and D or L forms follow the SMILES beside them. Tpi = O=C(O)[C@@H]1Cc2c([nH]c3ccccc23)CN1

Tests used:
Mus musculus [1] = test: Analgesic activity in ICR mouse assessed as increase in pain threshold at 0.15 mmol/kg, po after 120 mins by tail flick method (reference value: 8.09 +/- 13.28 %); format: functional
Mus musculus [2] = test: Analgesic activity in ICR mouse assessed as increase in pain threshold at 0.15 mmol/kg, po after 150 mins by tail flick method (reference value: 9.02 +/- 12.19 %); format: functional
Mus musculus [3] = test: Analgesic activity in ICR mouse assessed as increase in pain threshold at 0.10 mmol/kg, po after 120 mins by tail flick method (reference value: 8.09 +/- 13.28 %); format: functional
Mus musculus [4] = test: Analgesic activity in ICR mouse assessed as increase in pain threshold at 0.10 mmol/kg, po after 180 mins by tail flick method (reference value: 8.75 +/- 9.73 %); format: functional
Mus musculus [5] = test: Analgesic activity in ICR mouse assessed as increase in pain threshold at 0.15 mmol/kg, po after 180 mins by tail flick method (reference value: 8.75 +/- 9.73 %); format: functional
Mus musculus [6] = test: Analgesic activity in ICR mouse assessed as increase in pain threshold at 0.05 mmol/kg, po after 150 mins by tail flick method (reference value: 9.02 +/- 12.19 %); format: functional
Mus musculus [7] = test: Antiinflammatory activity in ICR mouse assessed as inhibition of xylene-induced ear edema at 0.10 mmol/kg, po administered 30 mins before xylene challenge measured after 2 hrs relative to control; format: functional
Method in brief: (§1)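 Male ICR mice (20 ± 2 g), randomised to test, vehicle (CMC) and aspirin (10 mg/kg oral) groups. Test agents given orally as CMC suspension. After 30 min, 0.03 mL xylene applied to both faces of the right ear, left ear as control. At 2 h mice were killed and 7 mm ear punches weighed. Edema is the right-minus-left weight, and inhibition is taken against vehicle.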

Mus musculus [8] = test: Analgesic activity in ICR mouse assessed as increase in pain threshold at 0.15 mmol/kg, po after 90 mins by tail flick method (reference value: 7.53 +/- 11.54 %); format: functional
Mus musculus [9] = test: Analgesic activity in ICR mouse assessed as increase in pain threshold at 0.05 mmol/kg, po after 120 mins by tail flick method (reference value: 8.09 +/- 13.28 %); format: functional
Mus musculus [10] = test: Analgesic activity in ICR mouse assessed as increase in pain threshold at 0.05 mmol/kg, po after 60 mins by tail flick method (reference value: 7.45 +/- 8.03 %); format: functional
Mus musculus [11] = test: Analgesic activity in ICR mouse assessed as increase in pain threshold at 0.10 mmol/kg, po after 150 mins by tail flick method (reference value: 9.02 +/- 12.19 %); format: functional
Mus musculus [12] = test: Analgesic activity in ICR mouse assessed as increase in pain threshold at 0.10 mmol/kg, po after 90 mins by tail flick method (reference value: 7.53 +/- 11.54 %); format: functional
Mus musculus [13] = test: Antiinflammatory activity in ICR mouse assessed as inhibition of xylene-induced ear edema at 0.05 mmol/kg, po administered 30 mins before xylene challenge measured after 2 hrs relative to control; format: functional; method in brief: as §1
Mus musculus [14] = test: Analgesic activity in ICR mouse assessed as increase in pain threshold at 0.05 mmol/kg, po after 180 mins by tail flick method (reference value: 8.75 +/- 9.73 %); format: functional
Mus musculus [15] = test: Analgesic activity in ICR mouse assessed as increase in pain threshold at 0.10 mmol/kg, po after 60 mins by tail flick method (reference value: 7.45 +/- 8.03 %); format: functional
Mus musculus [16] = test: Antiinflammatory activity in ICR mouse assessed as inhibition of xylene-induced ear edema at 0.15 mmol/kg, po administered 30 mins before xylene challenge measured after 2 hrs relative to control; format: functional; method in brief: as §1
Mus musculus [17] = test: Analgesic activity in ICR mouse assessed as increase in pain threshold at 0.05 mmol/kg, po after 90 mins by tail flick method (reference value: 7.53 +/- 11.54 %); format: functional
Mus musculus [18] = test: Analgesic activity in ICR mouse assessed as increase in pain threshold at 0.10 mmol/kg, po after 30 mins by tail flick method (reference value: 5.03 +/- 10.26 %); format: functional
Mus musculus [19] = test: Analgesic activity in ICR mouse assessed as increase in pain threshold at 0.15 mmol/kg, po after 30 mins by tail flick method (reference value: 5.03 +/- 10.26 %); format: functional
Mus musculus [20] = test: Antiinflammatory activity in po dosed ICR mouse assessed as inhibition of xylene-induced ear edema administered 30 mins before xylene challenge measured after 2 hrs; format: functional, organism-based; method in brief: as §1
Mus musculus [21] = test: Analgesic activity in ICR mouse assessed as increase in pain threshold at 0.05 mmol/kg, po after 30 mins by tail flick method (reference value: 5.03 +/- 10.26 %); format: functional
Mus musculus [22] = test: Analgesic activity in ICR mouse assessed as increase in pain threshold at 0.15 mmol/kg, po after 60 mins by tail flick method (reference value: 7.45 +/- 8.03 %); format: functional
Rattus norvegicus [23] = test: Antioxidant activity in mesenteric ischemia/reperfusion injury Wistar rat model ileum assessed as restoration of glutathione levels at 20 mg/kg, ip administered 15 mins before and 1 hr after initiation of reperfusion by Beutler's method; format: functional, organism-based; parameters: dose 20 mg/kg
Method in brief: (§2)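 Dosing 20 mg/kg ip 15 min before and 1 h after reperfusion onset. Intestinal MDA measured by the Beuge and Aust method as nmol/g tissue, and GSH by the Beutler method as µmol/g tissue.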

Rattus norvegicus [24] = test: Antiinflammatory activity in mesenteric ischemia/reperfusion injury Wistar rat model ileum assessed as reduction of mucosal damage at 20 mg/kg, ip administered 15 mins before and 1 hr after initiation of reperfusion by hematoxylin-eosin staining; format: functional, organism-based; parameters: dose 20 mg/kg
Method in brief: (§3)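 Male Wistar rats (250–300 g) under pentobarbital (80 mg/kg ip) at 37 °C. Drug 20 mg/kg ip 15 min before reperfusion and 1 h into reperfusion, saline to other groups. Terminal ileum (10 mm) snap-frozen, cut at 4–5 µm by cryostat, stained with H&E, and viewed by light microscopy.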

Rattus norvegicus [25] = test: Antioxidant activity in mesenteric ischemia/reperfusion injury Wistar rat model assessed as decrease of myeloperoxidase activity in intestinal tissue at 20 mg/kg, ip administered 15 mins before and 1 hr after initiation of reperfusion; format: functional, organism-based; parameters: dose 20 mg/kg
Rattus norvegicus [26] = test: Antiinflammatory activity in mesenteric ischemia/reperfusion injury Wistar rat model assessed as reduction of focal denudation of epithelium villi at 20 mg/kg, ip administered 15 mins before and 1 hr after initiation of reperfusion by hematoxylin-eosin staining; format: functional, organism-based; parameters: dose 20 mg/kg; method in brief: as §3
Rattus norvegicus [27] = test: Antioxidant activity in mesenteric ischemia/reperfusion injury Wistar rat model ileum assessed as decrease of malondialdehyde levels at 20 mg/kg, ip administered 15 mins before and 1 hr after initiation of reperfusion by Beuge's method; format: functional, organism-based; parameters: dose 20 mg/kg; method in brief: as §2

Row | SMILES | Activity (Mus musculus [1]) [%] | Activity (Mus musculus [2]) [%] | Activity (Mus musculus [5]) [%] | inhibition in vivo at 100 µmol/kg (Mus musculus [7]) [%] | Activity (Mus musculus [8]) [%] | inhibition in vivo at 50 µmol/kg (Mus musculus [13]) [%] | inhibition in vivo at 150 µmol/kg (Mus musculus [16]) [%] | Activity (Mus musculus [19]) [%] | inhibition (Mus musculus [20]) | Activity (Mus musculus [22]) [%] | further results
1 | NCCCC[C@H](NC(=O)[C@@H]1Cc2c([nH]c3ccccc23)CN1)C(=O)N[C@@H](Cc1ccccc1)C(=O)N[C@@H](Cc1c[nH]c2ccccc12)C(=O)O (H-[Tpi]KFW-OH) | 41.28 | 29.04 | 25.69 | 45.4 | 54.39 | 28.3 | 55.2 | 44.27 | Dose-dependent effect | 52.22 | Activity (Mus musculus [3]): 23.08%; Activity (Mus musculus [4]): 14.38%; Activity (Mus musculus [6]): 15.43%; Activity (Mus musculus [9]): 18.99%; Activity (Mus musculus [10]): 26.54%; Activity (Mus musculus [11]): 21.39%; Activity (Mus musculus [12]): 38.33%; Activity (Mus musculus [14]): 9.06%; Activity (Mus musculus [15]): 34.48%; Activity (Mus musculus [17]): 23.58%; Activity (Mus musculus [18]): 32.32%; Activity (Mus musculus [21]): 11.55%
2 | CC(C)C[C@H](NC(=O)[C@@H]1Cc2c([nH]c3ccccc23)CN1)C(=O)N[C@@H](Cc1ccccc1)C(=O)N[C@@H](Cc1c[nH]c2ccccc12)C(=O)O (H-[Tpi]LFW-OH) | 34.55 | 25.46 | 18.86 | 49.6 | 44.67 | 38.7 | 60.7 | 48.25 | Dose-dependent effect | 59.37 | Activity (Mus musculus [3]): 25.45%; Activity (Rattus norvegicus [23]): Active; Activity (Mus musculus [4]): 13.42%; Activity (Rattus norvegicus [24]): Active; Activity (Mus musculus [6]): 8.23%; Activity (Mus musculus [9]): 17.97%; Activity (Mus musculus [10]): 23.45%; Activity (Rattus norvegicus [25]): Active; Activity (Mus musculus [11]): 22.13%; Activity (Mus musculus [12]): 32.73%; Activity (Rattus norvegicus [26]): Active; Activity (Rattus norvegicus [27]): Active; Activity (Mus musculus [14]): 7.46%; Activity (Mus musculus [15]): 37.65%; Activity (Mus musculus [17]): 20.65%; Activity (Mus musculus [18]): 35.41%; Activity (Mus musculus [21]): 29.22%
3 | N=C(N)NCCC[C@H](NC(=O)[C@@H]1Cc2c([nH]c3ccccc23)CN1)C(=O)N[C@@H](Cc1ccccc1)C(=O)N[C@@H](Cc1c[nH]c2ccccc12)C(=O)O (H-[Tpi]RFW-OH) | 37.12 | 29.38 | 21.55 | 26.5 | 46.08 | 11.3 | 57 | 38.16 | Dose-dependent effect | 35.13 | –
4 | O=C(O)[C@H](Cc1c[nH]c2ccccc12)NC(=O)[C@H](Cc1ccccc1)NC(=O)[C@H](Cc1ccc(O)cc1)NC(=O)[C@@H]1Cc2c([nH]c3ccccc23)CN1 (H-[Tpi]YFW-OH) | 30.25 | 28.87 | 20.94 | 32.9 | 43.23 | 16.2 | 50.9 | 35.75 | Dose-dependent effect | 41.18 | –
5 | C[C@H](NC(=O)[C@@H]1Cc2c([nH]c3ccccc23)CN1)C(=O)N[C@@H](Cc1ccccc1)C(=O)N[C@@H](Cc1c[nH]c2ccccc12)C(=O)O (H-[Tpi]AFW-OH) | 42.03 | 28.79 | 19.22 | 44.8 | 46.48 | 32.6 | 52.7 | 37.58 | Dose-dependent effect | 48.23 | –
6 | O=C(O)C[C@H](NC(=O)[C@@H]1Cc2c([nH]c3ccccc23)CN1)C(=O)N[C@@H](Cc1ccccc1)C(=O)N[C@@H](Cc1c[nH]c2ccccc12)C(=O)O (H-[Tpi]DFW-OH) | 40.67 | 13.54 | 18.77 | – | 34.55 | – | 40 | 22.17 | – | 28.12 | –
7 | O=C(O)[C@H](Cc1c[nH]c2ccccc12)NC(=O)[C@H](Cc1ccccc1)NC(=O)[C@H](Cc1cnc[nH]1)NC(=O)[C@@H]1Cc2c([nH]c3ccccc23)CN1 (H-[Tpi]HFW-OH) | 39.38 | 24.33 | 13.29 | – | 22.23 | – | 57.6 | 37.25 | – | 32.19 | –
8 | O=C(O)[C@H](Cc1c[nH]c2ccccc12)NC(=O)[C@H](Cc1ccccc1)NC(=O)[C@H](Cc1ccccc1)NC(=O)[C@@H]1Cc2c([nH]c3ccccc23)CN1 (H-[Tpi]FFW-OH) | 45.46 | 21.12 | 15.32 | – | 40.56 | – | 48.2 | 31.34 | – | 37.2 | –
9 | NC(=O)CC[C@H](NC(=O)[C@@H]1Cc2c([nH]c3ccccc23)CN1)C(=O)N[C@@H](Cc1ccccc1)C(=O)N[C@@H](Cc1c[nH]c2ccccc12)C(=O)O (H-[Tpi]QFW-OH) | 32.33 | 18.32 | 22.45 | – | 51.25 | – | 42.4 | 41.83 | – | 47.33 | –
10 | O=C(O)CC[C@H](NC(=O)[C@@H]1Cc2c([nH]c3ccccc23)CN1)C(=O)N[C@@H](Cc1ccccc1)C(=O)N[C@@H](Cc1c[nH]c2ccccc12)C(=O)O (H-[Tpi]EFW-OH) | 39.23 | 12.25 | 12.32 | – | 29.25 | – | 28.4 | 18.24 | – | 17.23 | –
11 | CC[C@H](C)[C@H](NC(=O)[C@@H]1Cc2c([nH]c3ccccc23)CN1)C(=O)N[C@@H](Cc1ccccc1)C(=O)N[C@@H](Cc1c[nH]c2ccccc12)C(=O)O (H-[Tpi]IFW-OH) | 27.32 | 15.25 | 16.13 | – | 41.23 | – | 56.4 | 33.01 | – | 38.01 | –
